# Screens from PubChem BioAssay.
# A selection: hits, their analogues and other compounds. The true share with any hit is near 4.5%.
# CHOP inh: blocks CHOP induction under ER stress; CHO-K1 CHOP-promoter luciferase, tunicamycin-induced, 15-18 h; inhibition, % at 10 µM; actives 3.8% (n = 220,000); AID 2732;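 active = compounds that reduced the stress-induced luciferase reporter signal by more than about 70% of percent inhibition, limit read from the data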;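 also: 0% = tunicamycin plus vehicle and 100% = wells without tunicamycin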
# M18AAP inhibitor: PfM18AAP enzyme inhibition; recombinant PfM18AAP, H-Glu-NHMec fluorogenic cleavage; AID 1822; actives 1.2% (n = 290,000); inhibition, % at 7.35 µM;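 active = inhibition above the campaign mean inhibition over all tested compounds plus 3 SD, cut at about 28% in these data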;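 also: 0% = plate median of test compound wells and 100% = 2 mM ZnCl2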
# HCV NS3 hel inh: blocks Hepatitis C virus NS3 helicase unwinding; NS3 helicase DNA unwinding, Cy5 molecular beacon fluorescence; inhibition, % at 10.9 µM; actives 0.56% (n = 290,000); AID 1800;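 active = inhibition above the mean of all tested compounds plus 3 SD, set per campaign, cut at about 35% in these data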;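 also: 0% = DMSO wells and 100% = thioflavine S control wells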
#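 System: Hepatitis C virus NS3 helicase domain fragment enzyme | Reagent: Annealed dual-labelled DNA beacon duplex, ATP-started | Compound dosing: 10.9 µM single point, 0.8% DMSO | Incubation: 1 h reaction at 25 °C, ATP-initiated | Technique: Cy5 fluorescence | Evaluation: Percent inhibition from t60/t0 fluorescence ratio | Benchmarks: Low DMSO, high thioflavine S at 110 µM | Replication: Singlicate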
# p97 inhibitor: inhibitors of human p97 ATPase | P55072 | actives 0.42% (n = 220,000) | inhibition, % at 8 µM | AID 1481 | recombinant p97 ATPase, Kinase-Glo ATP luminescence, 3 h; in the data active = inhibition above about 15%;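 also: 0% = DMSO vehicle and 100% = wells lacking enzyme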
# Target sequence (P55072 whole entry, looked up): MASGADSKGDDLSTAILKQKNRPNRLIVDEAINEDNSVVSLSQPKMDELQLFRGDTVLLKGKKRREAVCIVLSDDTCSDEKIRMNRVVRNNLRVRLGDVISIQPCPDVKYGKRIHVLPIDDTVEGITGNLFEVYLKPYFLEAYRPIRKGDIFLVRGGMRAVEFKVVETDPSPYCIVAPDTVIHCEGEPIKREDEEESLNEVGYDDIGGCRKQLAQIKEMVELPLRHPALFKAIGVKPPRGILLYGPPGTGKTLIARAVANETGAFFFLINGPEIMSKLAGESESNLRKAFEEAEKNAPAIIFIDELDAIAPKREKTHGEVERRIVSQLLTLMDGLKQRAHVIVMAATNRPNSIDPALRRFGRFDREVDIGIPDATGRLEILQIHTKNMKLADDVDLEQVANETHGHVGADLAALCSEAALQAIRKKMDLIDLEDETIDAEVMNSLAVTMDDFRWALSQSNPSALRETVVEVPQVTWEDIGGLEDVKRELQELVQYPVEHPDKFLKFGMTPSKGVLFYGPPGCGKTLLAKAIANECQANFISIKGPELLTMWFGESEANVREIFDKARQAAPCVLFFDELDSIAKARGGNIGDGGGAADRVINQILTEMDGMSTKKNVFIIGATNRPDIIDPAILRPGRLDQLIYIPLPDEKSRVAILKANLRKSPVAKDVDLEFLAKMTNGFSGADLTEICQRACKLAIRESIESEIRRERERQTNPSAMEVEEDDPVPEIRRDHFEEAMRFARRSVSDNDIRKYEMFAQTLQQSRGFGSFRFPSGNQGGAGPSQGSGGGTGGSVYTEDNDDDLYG
# UPR XBP1 act: activators of adaptive arm of unfolded protein response (XBP1) | CHO-XBP1 luciferase reporter, IRE1-XBP1 UPR activation, luminescence; percent of tunicamycin response, DMSO as zero | activation, % at 20 µM | actives 0.33% (n = 330,000);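 active = versus positive control, 20 µM dose yields 30% or more activation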;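 also: 100% = tunicamycin at 10 µg/mL and 0% = DMSO only wells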
#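 Assay system: CHO-XBP1 luciferase reporter cells; Schedule: 6 h treatment, 37 °C; Detection: glow luminescence from Steady-Glo reagent; Benchmarks: high control tunicamycin 10 µg/mL final, low control DMSO vehicle only.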
# UPR CHOP act: activators of apoptotic arm of unfolded protein response (CHOP); AID 449763; CHO-CHOP luciferase reporter, UPR activation, luminescence; percent of tunicamycin response over DMSO baseline; actives 0.34% (n = 330,000); activation, % at 10 µM;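 active = at 10 µM dose, activation of 40% or more, normalized to positive control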;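 also: 100% = tunicamycin at 10 µg/mL and 0% = DMSO alone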
#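 Material: CHO-CHOP cells, stable luciferase reporter of PERK-eIF2a-CHOP signalling; quantity: 500 reporter cells seeded per well; buffer or medium: F12 medium containing 10% fetal bovine serum; compound: one dose, 10 µM in 0.5% DMSO; incubation: 6 h compound treatment, 37 °C; measured by: Steady-Glo luciferase luminescence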
# * hit, by the source's call; . = no result shown.
SMILES,CHOP inh,M18AAP inhibitor,HCV NS3 hel inh,p97 inhibitor,UPR XBP1 act,UPR CHOP act
COc1ccc(-c2c(C#N)c(N)nc(Sc3ccc(Cl)cc3)c2C#N)cc1,74*,14,10,5,4,-2
Cc1c(C#N)c(N)nc2c3c(sc12)NC(=O)CC3c1ccc(Cl)cc1 (configuration not stated),101*,-4,2,8,8,4
CC(CCN1C(N(C)C)=NC[C@@H]1C)c1ccccc1 (some centres not stated),.,.,.,.,-1,0
CCCC(C)C(=O)Nc1nc(C)c(-c2csc(Nc3ccc(Cl)cc3)n2)s1 (configuration not stated),73*,-7,3,-2,-2,8
COCc1cc(C)nc(SCC[N+](C)(C)CC(=O)Nc2cccc(C(F)(F)F)c2)c1C#N,-3,-2,-58,-2,-1,0
O=C(CCN1CCN(c2ccccc2)CC1)NNC(=S)Nc1ccccc1Cl,-7,14,11,-1,-2,1
O=C(CC(NC(=O)c1ccccc1)c1ccccc1)NCc1ccccc1 (configuration not stated),.,.,.,.,-2,-1
O=[N+]([O-])c1ccccc1Nc1c2ccccc2nc2ccccc12,93*,-2,-6,4,1,-1
O=C(NNC(=S)NC(=O)c1ccccc1[N+](=O)[O-])c1ccccc1[N+](=O)[O-],40,9,0,2,-3,-1
COc1ccc(N2CCN(C(=O)C3CCC(Cn4c(=S)[nH]c5ccccc5c4=O)CC3)CC2)cc1 (configuration not stated),71*,1,21,1,0,3
COc1ccc(NC(=O)c2cc(-c3cc(C)ccc3O)n[nH]2)cc1Cl,78*,-1,3,-3,5,0
O=C(Nc1ccc2oc(-c3cccnc3)nc2c1)c1ccc(Br)o1,77*,1,2,-4,14,0
O=C(CCCN1C(=O)/C(=C/c2ccccc2)SC1=S)Nc1ccccc1O,82*,-1,1,7,0,-2
Oc1c(Br)cc(Br)cc1C=Nc1cccnc1,.,30*,14,.,1,0
CCOc1cccc(C(=O)N/N=C/c2coc3ccccc3c2=O)c1,.,-7,0,.,-2,0
CCCC(=O)NC(=S)Nc1cccc(Cl)c1N1CCCC1,81*,-8,2,-9,3,-3
COc1ccc(C(=O)/C=C/C(=O)N(CC(=O)NC2CCCCC2)Cc2ccccc2OC)c(O)c1,107*,-7,4,3,.,.
COc1ccc(C2/C(=C(/O)c3ccc4c(c3)CC(C)O4)C(=O)C(=O)N2CCN2CCOCC2)cc1 (configuration not stated),-10,9,10,-1,-1,-1
CCOC(=O)N1CCN(C(=O)c2ccc3c(=O)n(CCC4=CCCCC4)c(=S)[nH]c3c2)CC1,33,-2,3,1,-2,-4
COCCCNCCCOc1ccc(C(C)(C)c2ccccc2)cc1,46,6,-47,2,-2,2
O=C(O)C(C(O)c1ccc([N+](=O)[O-])cc1)[n+]1ccccc1 (configuration not stated),.,.,.,.,1,-2
S=c1[nH]nc(-c2ccncc2)n1/N=C/C(Cl)=C\c1ccccc1,76*,9,10,6,4,2
CCCN1CCN(C(=O)c2oc3c(Cl)cccc3c2C)CC1,.,1,2,.,4,1
Cc1cc(C)c2nc(NC(=O)[C@@H](NC(=O)c3cccc(S(=O)(=O)N4CCOCC4)c3)C(C)C)sc2c1,93*,-2,-4,0,4,3
Cc1ccc(C(C)C)c(OCCNC(=S)Nc2cccc3ccccc23)c1,76*,3,1,-3,4,0
SMILES,CHOP inh,M18AAP inhibitor,HCV NS3 hel inh,p97 inhibitor,UPR XBP1 act,UPR CHOP act
Cc1ccc(C)c(N=Nc2ccc(O)c3ncccc23)c1,103*,-1,5,3,-6,13
CC1=C(C)/C(=N/OC(=O)c2cccc([N+](=O)[O-])c2)C=CC1=O,92*,-3,0,0,-4,16
CN(C)C(CNC(=O)c1ccc(S(=O)(=O)Nc2cccc(C(F)(F)F)c2)cc1)c1ccco1 (configuration not stated),.,.,.,.,1,2
CCc1ccc(OCC(=O)NC(=S)Nc2cccc(CO)c2)c(Br)c1,83*,3,-5,-2,1,2
Cc1ccc(S(=O)(=O)N/N=C2/CCCCC2C2CCCCC2)cc1[N+](=O)[O-] (configuration not stated),79*,4,4,9,-2,-1
CC(=O)c1sc(NC(=O)COc2c(C)cc(Cl)cc2C)nc1C,83*,-9,4,2,-3,-2
CCC1(c2ccccc2)NC(=O)N(CC(=O)NCC2COc3ccccc3O2)C1=O (configuration not stated),.,.,.,.,-4,-1
CCOCCCn1c(C)nc2c(c1=O)c1nc3ccccc3nc1n2CCC1=CCCCC1,95*,3,1,-2,5,0
CC(C)(C)[C@H]1COC(=O)CCCC/C=C\C[C@H](CC(=O)N(CCO)Cc2ccccc2)C(=O)N1,.,.,.,.,-3,0
NC(=O)c1nc(-c2cccs2)nc2c1[nH]c(=O)n2-c1ccc(F)cc1,76*,-5,-1,3,2,-1
Cc1c(NC(=S)NC(=O)c2sc3ccccc3c2Cl)cccc1C(=O)O,-4,-16,16,-3,-5,-3
O=C(/C=C/c1ccccc1)NC(=S)Nc1ccc(N2CCOCC2)cc1,28,3,3,-3,-1,1
CC1CCCC(NC(=O)COC(=O)c2ccccc2NC(=O)c2ccco2)C1C (configuration not stated),92*,-4,-6,0,1,-2
O=C(NC(=S)Nc1nc(-c2ccccc2)cs1)c1cccs1,74*,-2,1,4,0,3
Cc1occc1C(=O)N1CCN(c2ccc(Cl)c(Cl)c2)CC1,75*,3,-3,-6,-1,2
Cc1ccc(Oc2ccc(-c3nc(N)nc(N)n3)cc2)cc1C,89*,-8,-31,0,-1,2
CN1C(C(=O)c2ccccc2)=C(N)c2ccccc2S1(=O)=O,-2,-3,-2,3,-2,0
CCOc1ccc(NC(=O)C(C)NS(=O)(=O)c2ccc(NC(C)=O)cc2)cc1 (configuration not stated),12,3,-7,-1,-2,0
O=C(CCn1c(=O)c2ccccc2n(Cc2cccnc2)c1=O)NCc1ccc2c(c1)OCO2,21,-5,-6,0,2,0
COc1ccc(/C=C/C(=O)OCC(=O)Nc2ccc3[nH]c(=O)[nH]c3c2)cc1OC,.,.,.,.,0,-1
